This note sets out measurements from ChEMBL document CHEMBL4393666, “Synthesis and Anti-HCV Activities of 4'-Fluoro-2'-Substituted Uridine Triphosphates and Nucleotide Prodrugs: Discovery of 4'-Fluoro-2'- C-methyluridine 5'-Phosphoramidate Prodrug (AL-335) for the Treatment of Hepatitis C Infection” (J Med Chem, 2019).

Active and inactive are the calls of the source. The rule behind the calls is not given here.

In one series the target is T1, DNA polymerase alpha (Homo sapiens, UniProt P09884).
T1 sequence (P09884 whole entry): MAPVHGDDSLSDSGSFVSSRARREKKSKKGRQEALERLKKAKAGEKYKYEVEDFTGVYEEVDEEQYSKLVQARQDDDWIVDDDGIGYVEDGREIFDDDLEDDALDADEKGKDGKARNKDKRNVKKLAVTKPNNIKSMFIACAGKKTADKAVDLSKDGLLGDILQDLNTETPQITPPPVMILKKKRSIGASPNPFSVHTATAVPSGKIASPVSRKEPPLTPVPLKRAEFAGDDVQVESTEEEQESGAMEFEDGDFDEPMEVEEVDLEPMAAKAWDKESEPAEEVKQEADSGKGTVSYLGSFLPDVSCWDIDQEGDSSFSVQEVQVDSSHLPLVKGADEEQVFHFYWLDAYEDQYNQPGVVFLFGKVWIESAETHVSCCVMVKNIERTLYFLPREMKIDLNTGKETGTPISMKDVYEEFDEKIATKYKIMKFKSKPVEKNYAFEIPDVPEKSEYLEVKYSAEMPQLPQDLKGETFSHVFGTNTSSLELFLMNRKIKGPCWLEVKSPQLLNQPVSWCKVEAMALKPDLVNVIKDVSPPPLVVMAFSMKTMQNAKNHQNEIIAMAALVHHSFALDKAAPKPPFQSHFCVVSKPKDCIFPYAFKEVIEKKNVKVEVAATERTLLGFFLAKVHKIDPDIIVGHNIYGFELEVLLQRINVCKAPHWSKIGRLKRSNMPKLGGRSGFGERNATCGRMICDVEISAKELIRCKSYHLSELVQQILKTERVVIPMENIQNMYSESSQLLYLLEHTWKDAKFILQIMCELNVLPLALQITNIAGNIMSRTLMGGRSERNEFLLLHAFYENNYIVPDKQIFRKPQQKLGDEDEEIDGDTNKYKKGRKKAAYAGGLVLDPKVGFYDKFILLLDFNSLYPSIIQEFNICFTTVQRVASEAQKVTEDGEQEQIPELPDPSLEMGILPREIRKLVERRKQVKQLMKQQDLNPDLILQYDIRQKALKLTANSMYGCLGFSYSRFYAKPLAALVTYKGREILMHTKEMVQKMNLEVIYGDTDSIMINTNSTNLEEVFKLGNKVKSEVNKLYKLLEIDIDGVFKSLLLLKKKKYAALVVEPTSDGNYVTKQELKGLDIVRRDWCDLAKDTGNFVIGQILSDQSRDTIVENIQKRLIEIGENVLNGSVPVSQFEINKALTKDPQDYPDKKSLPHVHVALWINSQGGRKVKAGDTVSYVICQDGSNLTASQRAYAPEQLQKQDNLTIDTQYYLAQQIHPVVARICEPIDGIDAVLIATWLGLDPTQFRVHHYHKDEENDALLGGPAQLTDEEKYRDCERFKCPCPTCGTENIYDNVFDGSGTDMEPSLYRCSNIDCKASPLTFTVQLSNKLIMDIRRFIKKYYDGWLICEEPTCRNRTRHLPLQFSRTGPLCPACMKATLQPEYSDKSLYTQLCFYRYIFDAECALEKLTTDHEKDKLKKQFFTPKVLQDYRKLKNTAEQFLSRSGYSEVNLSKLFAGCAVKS
Description: Inhibition of human DNA polymerase-alpha assessed as reduction in [3H]dTTP incorporation in to activated calf thymus DNA substrate at 100 uM by scintillation counting method relative to control. To be noted: human DNA polymerase-alpha enzyme, probe [3H]dTTP.

The next series concerns the target DNA polymerase beta (Homo sapiens, UniProt P06746). Kind of series: Inhibition of human DNA polymerase-beta assessed as reduction in [3H]dTTP incorporation in to activated calf thymus DNA substrate at 100 uM by scintillation counting method relative to control. To be noted: human DNA polymerase-beta enzyme, probe [3H]dTTP.
Another series addresses T2, DNA polymerase gamma (Homo sapiens, UniProt P54098).
T2 sequence (P54098 whole entry): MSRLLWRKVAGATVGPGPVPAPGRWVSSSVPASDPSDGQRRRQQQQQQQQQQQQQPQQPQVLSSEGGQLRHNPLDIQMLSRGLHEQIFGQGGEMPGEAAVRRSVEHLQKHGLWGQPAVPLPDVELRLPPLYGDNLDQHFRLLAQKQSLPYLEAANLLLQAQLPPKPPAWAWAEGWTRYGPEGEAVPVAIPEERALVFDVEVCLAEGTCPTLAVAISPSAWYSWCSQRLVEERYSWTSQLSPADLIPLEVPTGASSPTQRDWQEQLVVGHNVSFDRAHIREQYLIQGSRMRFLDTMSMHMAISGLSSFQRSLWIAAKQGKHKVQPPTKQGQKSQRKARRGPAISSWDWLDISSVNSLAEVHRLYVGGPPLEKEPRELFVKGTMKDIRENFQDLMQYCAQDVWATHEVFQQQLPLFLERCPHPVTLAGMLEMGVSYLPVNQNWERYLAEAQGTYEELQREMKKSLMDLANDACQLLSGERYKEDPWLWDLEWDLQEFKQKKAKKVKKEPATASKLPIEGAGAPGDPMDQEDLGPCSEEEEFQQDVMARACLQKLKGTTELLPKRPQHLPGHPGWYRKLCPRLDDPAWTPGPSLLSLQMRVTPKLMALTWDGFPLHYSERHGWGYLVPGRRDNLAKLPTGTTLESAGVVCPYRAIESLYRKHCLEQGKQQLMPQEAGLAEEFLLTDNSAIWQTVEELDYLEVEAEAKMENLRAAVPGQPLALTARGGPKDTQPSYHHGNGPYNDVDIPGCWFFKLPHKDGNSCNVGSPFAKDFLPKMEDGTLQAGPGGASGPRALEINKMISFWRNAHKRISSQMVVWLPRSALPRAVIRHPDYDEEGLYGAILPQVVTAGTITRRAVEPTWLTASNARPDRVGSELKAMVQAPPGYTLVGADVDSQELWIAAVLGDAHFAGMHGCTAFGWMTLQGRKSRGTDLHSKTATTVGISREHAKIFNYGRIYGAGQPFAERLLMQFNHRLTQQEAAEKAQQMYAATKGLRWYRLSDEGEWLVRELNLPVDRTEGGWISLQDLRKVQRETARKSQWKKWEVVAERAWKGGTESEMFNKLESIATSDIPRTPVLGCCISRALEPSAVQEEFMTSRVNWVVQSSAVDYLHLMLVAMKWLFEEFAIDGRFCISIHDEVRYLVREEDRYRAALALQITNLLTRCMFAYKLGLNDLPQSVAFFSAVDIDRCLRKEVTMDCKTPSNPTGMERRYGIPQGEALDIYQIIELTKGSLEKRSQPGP
Description: Inhibition of human DNA polymerase-gamma assessed as reduction in [3H]dTTP incorporation in to activated calf thymus DNA substrate at 100 uM by scintillation counting method relative to control. The settings on record: human DNA polymerase-gamma enzyme, probe [3H]dTTP.

Series [1] concerns the target RNA-directed RNA polymerase (Hepacivirus hominis, UniProt O39930). Kind of series: Inhibition of HCV NS5B RNA-dependent RNA polymerase activity assessed as reduction in radiolabeled-CTP incorporation into RNA using cIRES template measured after 2 hrs by microscintillation counting method.
Series [2] deals with RNA-directed RNA polymerase (Hepacivirus hominis) (UniProt O39930). Kind of series: Inhibition of HCV NS5B RNA-dependent RNA polymerase assessed as chain termination of RNA synthesis by measuring reduction in UTP incorporation at 100 uM using 33P-labeled 5'-GG-3'/5'-AUGUAUAAUUAUUGUAGCC-3' as primer/template measured after 2 hrs by phosphor-screening analysis. A digest of the protocol:
(§1)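 Recombinant NS5B (2 μM) with 1 μM template and 0.5 μM 33P-labeled GG primer in 40 mM Tris-HCl pH 8, 3 mM DTT, 20 mM NaCl, 6 mM MgCl2. Started with combinations of CTP, ATP, UTP, test NTP and 3'-dUTP, each 100 μM; 2 h at 30°C. Samples denatured 95°C 5 min, resolved on 22.5% polyacrylamide urea sequencing gel, phosphor-screen imaged.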

The target is the same in series [3]. Description: Inhibition of HCV NS5B RNA-dependent RNA polymerase assessed as chain termination of RNA synthesis by measuring reduction in dUTP incorporation at 100 uM using 33P-labeled 5'-GG-3'/5'-AUGUAUAAUUAUUGUAGCC-3' as primer/template measured after 2 hrs by phosphor-screening analysis. The method in brief: as §1
A short description of series [4]: Inhibition of RNA polymerase 2 in human HeLa cell nuclear extract assessed as reduction in RNA transcription by PAGE analysis. Type of series: cell-based. The method in brief: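 In vitro transcription by RNA polymerase II in HeLa cell nuclear extract; RNA products resolved on 6% TBE-urea polyacrylamide gels.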
The target in series [5] is DNA-directed RNA polymerase, mitochondrial (Homo sapiens, UniProt O00411). Description: Inhibition of human mitochondrial DNA-dependent RNA polymerase activity at 100 uM using 33P-RNA/DNA primer/template by phosphor-imaging analysis.
DNA-directed RNA polymerase, mitochondrial, sequence (O00411 whole entry): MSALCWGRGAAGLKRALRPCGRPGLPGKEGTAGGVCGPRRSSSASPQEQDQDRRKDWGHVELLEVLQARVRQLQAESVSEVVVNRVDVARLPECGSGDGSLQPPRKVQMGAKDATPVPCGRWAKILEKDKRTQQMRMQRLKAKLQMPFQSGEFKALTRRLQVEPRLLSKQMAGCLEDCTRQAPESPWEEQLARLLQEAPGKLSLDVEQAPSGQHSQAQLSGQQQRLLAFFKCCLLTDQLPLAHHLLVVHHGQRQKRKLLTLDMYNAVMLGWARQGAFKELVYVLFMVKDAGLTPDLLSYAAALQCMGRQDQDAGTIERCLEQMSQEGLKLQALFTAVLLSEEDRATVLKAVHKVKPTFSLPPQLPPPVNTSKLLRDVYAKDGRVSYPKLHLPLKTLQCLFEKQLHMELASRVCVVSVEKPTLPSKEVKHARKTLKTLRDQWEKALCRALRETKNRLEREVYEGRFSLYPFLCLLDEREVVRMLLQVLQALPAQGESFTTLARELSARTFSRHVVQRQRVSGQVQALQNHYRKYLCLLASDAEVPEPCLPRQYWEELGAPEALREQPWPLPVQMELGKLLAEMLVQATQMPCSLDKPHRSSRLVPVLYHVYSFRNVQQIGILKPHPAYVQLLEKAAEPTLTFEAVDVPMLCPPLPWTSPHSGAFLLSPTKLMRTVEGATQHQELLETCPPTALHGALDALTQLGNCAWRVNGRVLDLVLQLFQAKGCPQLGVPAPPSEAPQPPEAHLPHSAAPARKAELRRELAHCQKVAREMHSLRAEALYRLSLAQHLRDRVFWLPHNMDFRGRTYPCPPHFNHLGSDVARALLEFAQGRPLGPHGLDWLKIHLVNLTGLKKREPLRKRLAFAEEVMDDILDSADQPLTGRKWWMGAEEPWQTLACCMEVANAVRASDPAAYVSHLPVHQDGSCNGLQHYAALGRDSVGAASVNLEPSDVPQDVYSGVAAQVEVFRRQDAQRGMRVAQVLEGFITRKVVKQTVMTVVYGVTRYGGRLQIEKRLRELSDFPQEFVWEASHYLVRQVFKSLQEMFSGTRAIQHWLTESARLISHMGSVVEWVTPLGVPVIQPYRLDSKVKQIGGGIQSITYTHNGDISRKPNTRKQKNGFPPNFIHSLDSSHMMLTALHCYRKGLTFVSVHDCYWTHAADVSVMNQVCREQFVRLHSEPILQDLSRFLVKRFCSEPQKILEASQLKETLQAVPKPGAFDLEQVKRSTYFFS
The nature of series [6]: Cytotoxicity against human HuH7 cells treated for 8 days measured post-last dose by Celltiter-glo luminescent assay. The format is cell-based, Huh-7. A digest of the protocol: (§2)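 Cells at 1×10^5/well on collagen I, first kept 8 days in recommended medium without drug. Then compound exposure for 8 days, refed every other day. Viability by CellTiter-Glo luminescence; CC50 by curve fitting.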

Series [7] can be described thus: Cytotoxicity against human HepG2 cells treated for 8 days measured post-last dose by Celltiter-glo luminescent assay. Type of series: cell-based. The method in brief:
as §2

Series [8] is described as follows: Cytotoxicity against human A549 cells treated for 8 days measured post-last dose by Celltiter-glo luminescent assay. Type of series: cell-based. The method in brief:
as §2
In general terms: Cellular ATP, detected with luciferase, serves as a proxy for viable cell number.

A short description of series [9]: Cytotoxicity against human HeLa cells treated for 8 days measured post-last dose by Celltiter-glo luminescent assay. Type of series: cell-based. A digest of the protocol:
as §2

The nature of series [10]: Cytotoxicity against human U937 cells treated for 8 days measured post-last dose by Celltiter-glo luminescent assay. Type of series: cell-based, U-937. A digest of the protocol: as §2
The nature of series [11]: Cytotoxicity against human MT4 cells treated for 8 days measured post-last dose by Celltiter-glo luminescent assay. The format is cell-based. The method in brief:
as §2

Broadly, the inhibition is the drop in the measured response relative to a control, in per cent. For orientation: IC50 means the point on the concentration scale where inhibition reaches its midpoint. The CC50 is the concentration that lowers cell viability or growth by half. Low readings indicate greater toxicity to the cells, high ones lower toxicity to the cells.

RNA-directed RNA polymerase, sequence (O39930 whole entry): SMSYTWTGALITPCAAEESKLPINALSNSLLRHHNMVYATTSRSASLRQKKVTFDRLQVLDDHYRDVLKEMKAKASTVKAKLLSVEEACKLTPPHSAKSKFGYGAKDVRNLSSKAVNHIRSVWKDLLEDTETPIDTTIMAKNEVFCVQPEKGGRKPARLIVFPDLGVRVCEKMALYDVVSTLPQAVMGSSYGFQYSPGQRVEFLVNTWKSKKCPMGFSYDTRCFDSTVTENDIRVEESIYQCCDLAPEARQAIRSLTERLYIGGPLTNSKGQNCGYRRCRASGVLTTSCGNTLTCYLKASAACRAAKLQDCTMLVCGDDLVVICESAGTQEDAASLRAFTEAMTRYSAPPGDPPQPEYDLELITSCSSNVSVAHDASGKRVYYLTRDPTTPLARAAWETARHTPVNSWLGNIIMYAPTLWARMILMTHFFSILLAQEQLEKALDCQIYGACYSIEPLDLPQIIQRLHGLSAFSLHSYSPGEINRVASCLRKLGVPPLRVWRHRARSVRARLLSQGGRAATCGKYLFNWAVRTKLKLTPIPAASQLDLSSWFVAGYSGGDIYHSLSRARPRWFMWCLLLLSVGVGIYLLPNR
RNA-directed RNA polymerase (Hepacivirus hominis), sequence (O39930 1-591): as the sequence (O39930 whole entry) above

For `O=c1ccn([C@@H]2O[C@](F)(COP(=O)(O)OP(=O)(O)OP(=O)(O)O)[C@@H](O)[C@]2(F)Cl)c(=O)[nH]1`, the results for the inhibition at 100 µM on DNA polymerase alpha, at DNA polymerase beta and on DNA polymerase gamma were 75.8%, 18.1% and 7.9%, respectively. The half-inhibitory concentration (IC50) in series [1] worked out at 190 nM.
On to `C[C@]1(O)[C@H](n2ccc(=O)[nH]c2=O)O[C@](F)(COP(=O)(O)OP(=O)(O)OP(=O)(O)O)[C@H]1O` [ADAFOSBUVIR 5'-TRIPHOSPHATE], for which the inhibition entry in series [2] and in [3] was “Active” throughout. Moreover, the inhibition at 100 µM was found to be 16.1% on DNA polymerase alpha, 12.6% at DNA polymerase beta and 9.6% at DNA polymerase gamma. The 50% inhibitory concentration (IC50) in series [4] is > 100000 nM; in series [1], 140 nM. The “inhibition (INH)” value in [5] is on record as “Not Active”.
With `C[C@@]1(O)[C@H](O)[C@@H](COP(=O)(O)OP(=O)(O)OP(=O)(O)O)O[C@H]1n1ccc(=O)[nH]c1=O`, the inhibition at 100 µM at DNA polymerase alpha was 22.4%; on DNA polymerase beta it was -0.008%; on DNA polymerase gamma, 14.6%. Further, in series [4], the IC50 was > 100000 nM. Also, the “inhibition (INH)” value in series [5] was “Active”.
On to `COc1nc(N)nc2c1ncn2[C@@H]1O[C@H](COP(=O)(N[C@@H](C)C(=O)OCC(C)(C)C)Oc2cccc3ccccc23)[C@@H](O)[C@@]1(C)O` (stereo partly drawn) [BMS-986094], for which the half-maximal cytotoxic concentration (CC50) at 192 h in series [6] was 350 nM; in series [7] it was 1500 nM; in [8] it was 7800 nM; in [9], 13400 nM; in series [10], 170 nM; in series [11], 960 nM.
As to `C[C@@]1(Cl)[C@H](O)[C@@H](COP(=O)(O)OP(=O)(O)OP(=O)(O)O)O[C@H]1n1ccc(=O)[nH]c1=O` [4A-TP], the results for the inhibition at 100 µM on DNA polymerase alpha, at DNA polymerase beta and at DNA polymerase gamma were 34.5%, 22.6% and 9.5%, respectively. Also, the IC50 in [4] is > 100000 nM. The “inhibition (INH)” value in [5] was “Active”.
With `O=c1ccn([C@@H]2O[C@H](COP(=O)(O)OP(=O)(O)OP(=O)(O)O)[C@@H](O)[C@]2(F)Cl)c(=O)[nH]1`, the inhibition at 100 µM on DNA polymerase alpha is 70.8%; on DNA polymerase beta, 24.7%; on DNA polymerase gamma it was 15.7%. Also, the results for the IC50 in series [4] and in series [1] were > 100000 nM and 300 nM, respectively.
Take `C[C@]1(F)[C@H](n2ccc(=O)[nH]c2=O)O[C@](F)(COP(=O)(O)OP(=O)(O)OP(=O)(O)O)[C@H]1O`: the values for the inhibition at 100 µM at DNA polymerase alpha, at DNA polymerase beta and on DNA polymerase gamma were 40.9%, 15.2% and -10%, respectively. Besides, the half-maximal inhibitory concentration (IC50) in [4] is > 100000 nM; in [1], 860 nM.
With `C[C@@]1(F)[C@H](O)[C@@H](COP(=O)(O)OP(=O)(O)OP(=O)(O)O)O[C@H]1n1ccc(=O)[nH]c1=O` [GS-461203], the inhibition at 100 µM was determined as 58.2% on DNA polymerase alpha, 14% at DNA polymerase beta and 9.2% at DNA polymerase gamma. Moreover, the half-inhibitory concentration (IC50) in series [4] is > 100000 nM.
As for `C[C@]1(Cl)[C@H](n2ccc(=O)[nH]c2=O)O[C@](F)(COP(=O)(O)OP(=O)(O)OP(=O)(O)O)[C@H]1O`, the inhibition at 100 µM worked out at 19.7% at DNA polymerase alpha, 24.3% at DNA polymerase beta and 18.4% at DNA polymerase gamma. Moreover, the 50% inhibitory concentration (IC50) in series [4] was > 100000 nM; in series [1], 110 nM. Moreover, in series [5], the “inhibition (INH)” value was “Not Active”.
